Compound activity (PubChem BioAssay)
Neddylation inh: cullin neddylation inhibition. TR-FRET cullin neddylation, biochemical. calls only at 25 µM. actives 0.58% (n = 360,000). AID 651699; in the data active means inhibition above about 36%
proCasp7 act: counter-screen for procaspase-3 activators: activators of human procaspase-7; P55210; recombinant procaspase-7, Ac-DEVD-pNA absorbance 405 nm; D23A/D198A/D206A triple mutant, cannot self-cleave; scale: DMSO 0, 5 µM enzyme 100; activation, % at 8.5 µM; actives 0.093% (n = 330,000); AID 463210;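 active means percent activation above the screen-wide mean plus 3 SD, cut at about 25% in these data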
Target sequence (P55210 whole entry D23A/D198A/D206A): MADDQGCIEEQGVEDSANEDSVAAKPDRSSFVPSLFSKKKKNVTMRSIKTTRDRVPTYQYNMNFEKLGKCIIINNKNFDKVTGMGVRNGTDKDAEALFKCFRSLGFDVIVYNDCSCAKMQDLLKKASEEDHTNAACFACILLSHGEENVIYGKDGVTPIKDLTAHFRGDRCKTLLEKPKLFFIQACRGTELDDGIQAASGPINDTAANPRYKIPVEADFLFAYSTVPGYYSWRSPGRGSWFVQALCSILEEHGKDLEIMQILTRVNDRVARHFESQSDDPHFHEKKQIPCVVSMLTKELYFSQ
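Test system: Procaspase-7 triple mutant (PC-7 D3A). Also added: Ac-DEVD-pNA substrate, 400 µM as added. Schedule: 1 h enzyme–compound preincubation and 2 h substrate reaction, both 25 °C. Signal: p-Nitroaniline absorbance at 405 nm, read at 0 and 120 min. Control set: low DMSO alone, high DMSO plus 5 µM PC-7.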
proCasp3 act: activates human procaspase-3; P42574; recombinant procaspase-3 D3A, Ac-DEVD-pNA absorbance 405 nm; activation, % at 8.5 µM; actives 0.11% (n = 330,000);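 active means activation above the mean of all tested compounds plus 3 SD, cut at about 21% in these data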;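 further: 0% = DMSO alone and 100% = DMSO wells spiked with extra 5 µM PC-3 D3A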
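System: Procaspase-3 D3A mutant. Medium: Zinc-free 300 mM NaCl, 50 mM HEPES, 0.01% Triton X-100. Schedule: 1 h preincubation plus 2 h reaction at 25 °C. Measured by: 405 nm absorbance of p-nitroaniline, reads at 0 and 120 min. Read-out: percent activation relative to control range.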
KLK7 zymogen act: activators of human kallikrein-7 zymogen. purified proKLK7, EDANS-DABCYL substrate fluorescence; 100% is mature enzyme control, 0% vehicle. actives 0.9% (n = 370,000). activation, % at 7 µM. AID 652039;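 active means activation above the mean of all tested compounds plus 3 SD, computed per campaign excluding outliers beyond control limits, cut at about 13% in these data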
Target sequence (P49862 whole entry, looked up): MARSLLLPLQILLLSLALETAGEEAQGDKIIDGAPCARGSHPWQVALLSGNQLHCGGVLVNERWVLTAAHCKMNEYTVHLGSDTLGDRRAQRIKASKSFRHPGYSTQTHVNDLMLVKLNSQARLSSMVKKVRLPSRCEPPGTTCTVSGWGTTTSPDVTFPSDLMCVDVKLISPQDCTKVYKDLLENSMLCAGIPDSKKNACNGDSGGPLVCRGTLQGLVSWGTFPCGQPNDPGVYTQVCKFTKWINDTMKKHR
Neddyl inh conf: confirmation of human cullin neddylation inhibitors; shares compounds with Neddylation inh; TR-FRET cullin neddylation biochemical assay; calls only at 25 µM; actives 13% (n = 1,800); AID 652217; in the data active means inhibition above about 40%;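 further: neddylation substrate is the cullin 1 ring ligase complex with SKP2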
Numbers without * were called inactive; i = inactive; . = no result shown; + = active, no number. In the library only some 1.6% were active in any assay of this set; here they are far more common.

SMILES	Neddylation inh	proCasp7 act	proCasp3 act	KLK7 zymogen act	Neddyl inh conf
Cc1ccc(-c2cn3c(=O)cc(C)[nH]c3n2)cc1	.	7.2	4.3	5.2	.
Cc1c(OC(C)C(=O)NCC2CCC(C(=O)O)CC2)ccc2c3c(c(=O)oc12)CCCC3 (stereo not given)	+	12.3	1.0	-0.1	i
COc1ccccc1NS(=O)(=O)c1cccc(C(=O)N/N=C/c2c(CO)cnc(C)c2O)c1	+	-11.6	-2.6	-6.0	.
Cc1ccc(C)c(OCC(=O)N/N=C/c2ccc(N3CCOCC3)cc2)c1	+	.	.	-0.8	+
O=[N+]([O-])c1cc2c(ccc3occc32)o1	.	.	.	-0.8	.
CC(C)(C)OC(=O)NCC(=O)Oc1cc2oc(=O)cc(-c3ccccc3)c2cc1Cl	.	3.0	-1.5	15.6*	.
O=C(Nc1ccc2nsnc2c1)C1CC1	+	12.2	5.6	8.2	+
O=C(Nc1ccccc1C(F)(F)F)OC1CC2CC1[C@H]1CCCCN1C2 (stereo not given in full)	.	.	.	0.1	.
Cc1c(OCc2ccc(C(=O)O)o2)ccc2c3c(c(=O)oc12)CCC3	+	3.2	11.8	-7.2	i
COc1ccc(C(CC(=O)c2ccc(O)cc2)S(=O)(=O)c2ccc(C)cc2)cc1 (stereo not given)	i	-9.4	-4.2	46.2*	.
O=C1OCCN1C(=O)[C@H]1[C@H](c2ccccc2)C(c2ccccc2)=NN1c1ccc(Br)cc1	i	16.8	14.1	-184.7	.
COc1ccc(Cn2c(O)c(/C=N/NC(=O)c3cccnc3)c3ccccc3c2=O)cc1	+	.	.	-4.3	.
CCN1CCc2nc3sc(C(=O)Nc4cccnc4Cl)c(N)c3cc2C1	+	-15.8	-8.3	-2.2	i
CC(=O)Nc1ccc(SCC(=O)N2CCN(S(=O)(=O)c3ccccc3)CC2)cc1	i	3.5	-0.3	0.5	.
CC(=O)N1c2ccccc2C(C)=NCC1C(=O)NC1CCCCC1 (stereo not given)	.	.	.	0.1	.
NC(=O)N/N=C/c1ccc(-c2ccc(S(=O)(=O)Nc3ncccn3)cc2)o1	i	.	.	-0.4	.
Cc1ccc(-c2nc(C3CCCN(S(=O)(=O)c4ccccc4)C3)no2)cc1 (stereo not given)	.	.	.	0.1	.
C[C@@H]1CN([C@H](C)CO)C(=O)CCCn2nncc2CO[C@@H]1CN(C)S(=O)(=O)c1ccc2ccccc2c1	i	.	.	1.2	.
CCOC(=O)C1=C(C)N=c2s/c(=C/c3ccc(OCC(=O)O)c(OC)c3)c(=O)n2C1c1ccc(Cl)cc1 (stereo not given)	+	-11.5	3.4	-1.7	.
Nc1ccc(C#Cc2ccc3oc4ccccc4c(=O)c3c2)cc1	i	-6.4	-6.5	-0.9	.
Cc1ccc(NC(=O)CCCCCN2C(=O)[C@@H]3Cc4ccccc4CN3C2=O)c(C)c1	i	0.9	-6.5	0.4	.
OCC1OC(n2cnc3c(NCc4ccccc4O)ncnc32)C(O)C1O (stereo not given)	+	.	.	-0.1	.
Cc1cc(C)cc(Oc2nc3ccccn3c(=O)c2/C=C(\C#N)C(=O)NC2CCS(=O)(=O)C2)c1 (stereo not given)	+	-1.6	-4.6	7.2	i
COc1cccc(N(C(=O)c2snc(C(N)=O)c2N)C(C(=O)NCC2CCCO2)c2ccc3ncccc3c2)c1 (stereo not given)	+	-7.6	1.0	2.4	+
CCC1NC(=O)c2cc3ccccc3cc2-n2c1nc1cc(OC)c(OC)cc1c2=O (stereo not given)	i	.	.	0.5	.
SMILES	Neddylation inh	proCasp7 act	proCasp3 act	KLK7 zymogen act	Neddyl inh conf
CCSc1nc(-c2ccccc2)c(-c2ccccc2)n1CC(O)CO (stereo not given)	+	-1.5	-3.8	0.2	i
Oc1ccc2c(c1)oc1cc(O)ccc12	+	0.6	-1.2	-8.8	i
Cc1cc(/C=C2\C(=N)N3N=C(c4ccco4)SC3=NC2=O)c(C)n1Cc1ccccc1	+	-34.3	-40.8	-0.5	.
Cc1[nH]c2ccccc2c1/C=N/NC(=O)c1cc(-c2cccs2)[nH]n1	+	1.3	0.9	0.6	i
COc1cc2[nH]c3c(Cl)ncnc3c2cc1OC	i	-2.2	-0.9	-0.1	.
CCOC(=O)c1cnc[nH]c1=O	i	.	.	-0.5	.
COC(=O)[C@]12C[C@H](CC(=O)NCCCCc3ccccc3)C(=O)N(CCC3=CCCCC3)C1=C[C@H](C1CCCC1)O[C@@H]2C	.	.	.	-0.1	.
COc1ccc(-c2cc(-c3nnc(SCC(=O)Nc4ccc(OCc5ccccc5)cc4)n3N)[nH]n2)cc1	.	.	.	0.2	.
COc1ccc(-c2nnc(SCC(=O)NN=C/C=C\c3ccco3)n2-c2ccc(OC)cc2)cc1	.	.	.	0.4	.
O=c1cc(CN2CCN(Cc3ccccc3)CC2)c2ccc(O)c(O)c2o1	i	-11.3	-10.1	-0.4	.
COc1ccc(CC(=O)N/N=C\c2cc(Br)c(O)c(Br)c2)cc1	+	.	.	-1.2	+
COc1ccc(-c2cc(-c3nnc(SCC(=O)Nc4ccccc4-c4ccccc4)n3N)[nH]n2)cc1	.	.	.	0.6	.
CCOc1ccc2oc(C(=O)NCC(c3ccco3)N(C)C)c(C)c2c1 (stereo not given)	+	.	.	1.7	.
O=Cc1cnc(N2CCCCC2)s1	i	3.9	6.3	0.1	.
O=C(OCc1cn(Cc2ccccc2F)nn1)N1CCCC1	.	.	.	0.6	.
COCCNC(=O)c1ccc2c3n(nc2c1)-c1ccc(C)cc1CO3	+	-1.2	7.6	8.1	.
Cc1ccc(S(=O)(=O)N2CCCC2C(=O)N2CCc3ccccc3C2)cc1C (stereo not given)	.	.	.	-0.4	.
CSCCC(NS(=O)(=O)c1ccccc1)C(=O)OCc1nc2ccsc2c(=O)[nH]1 (stereo not given)	i	-4.4	-1.9	0.0	.
COc1cc2c(cc1OC)C(c1c(-c3c(Cl)cccc3Cl)noc1C)=NCC2	.	.	.	8.6	.
CCC(=O)Nc1cc(-c2nn(C)c(=O)c3ccccc23)ccc1N1CCCCC1	+	-1.5	1.4	0.5	i
OCCN1CCN(c2nc3ccccc3nc2-c2ccccc2)CC1	+	-2.4	3.9	6.2	i
Cc1cccc(N(C(=O)c2snc(C(N)=O)c2N)C(C(=O)NCC2CCCO2)c2ccc3ncccc3c2)c1 (stereo not given)	+	-0.8	1.4	8.1	.
CCCCNS(=O)(=O)/C=C/c1ccc(F)cc1CNC(=O)OC(C)(C)C	.	.	.	-0.5	.
CN(C)C(=O)c1c(-c2ccccc2)oc2ccc(O)cc12	+	-10.6	-0.1	-4.1	i
Cc1ccc(-n2c(SCC(=O)Nc3ccc4c(c3)OCCO4)nnc2-c2ccccn2)cc1	.	.	.	0.3	.
CN(C(=O)c1cccc(C#N)c1)c1nnc(-c2cnccn2)s1	i	3.9	1.4	2.6	.
COC(=O)c1cc(S(=O)(=O)NCC2CCN(C(=O)C(=O)c3cccs3)CC2)cs1	.	.	.	-0.2	.
Cc1ncc(CO)c(/C=N/NC(=O)c2cc3c(s2)CCCC3)c1O	.	25.7*	31.3*	-38.8	.
COc1ccc(C(=O)NC(=S)NNC(=O)c2ccccc2C)cc1	+	-15.8	-4.5	0.5	.
